According to ChEMBL document CHEMBL1139875, “Discovery of 4-aminobutyric acid derivatives possessing anticonvulsant and antinociceptive activities: a hybrid pharmacophore approach” (2007):

Key:
Assay type in all cases: functional
Rattus norvegicus [1] = test: Antihyperalgesic effects in Sprague-Dawley rat SNL model assessed as duration of paw withdrawal at 100 mg/kg, ip after 1 hr, ip; conditions: route intraperitoneal
Summary of the method: (§1)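 L5 SNL rats (n = 4), dosed 100 mg/kg i.p. (vehicle 30% v/v PEG 400 in water). Pin-prick to midplantar ipsilateral left hindpaw; withdrawal duration, mean of three responses; ≥2 s defined abnormal. Mean ± SEM; one-way ANOVA with Bonferroni versus predrug.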

Rattus norvegicus [2] = test: Effect on spontaneous pain in Sprague-Dawley rat CCI model assessed as duration of paw withdrawal at 100 mg/kg, ip after 1.5 hrs; conditions: route intraperitoneal
Summary of the method: (§2)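 Unilateral CCI of sciatic nerve (Bennett and Xie) in Sprague-Dawley rats under i.p. pentobarbital sodium (65 mg/kg). Spontaneous pain is scored over 5 min after 10 min acclimatization, as cumulative time the ipsilateral paw is held off the floor. Paw lifts from locomotion or repositioning are excluded. Drug is given at 100 mg/kg i.p. with 30% v/v PEG 400 vehicle. Mean ± SEM, n = 4, compared with predrug by ANOVA/Bonferroni.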

Rattus norvegicus [3] = test: Anti-dynamic allodynia effect in Sprague-Dawley rat SNL model assessed as latency to paw withdrawal 100 mg/kg, ip after 1.5 hrs; conditions: route intraperitoneal
Summary of the method: (§3)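 Left L5 spinal nerve ligation rats, tested preoperatively and 9 days postoperatively, then given 100 mg/kg i.p. (vehicle 30% v/v PEG 400 in water). After 10 min acclimatization, plantar surface of affected paw stroked mildly with a cotton-bud; paw lift response recorded. n = 4; retested 0.5-2.5 h post-dose.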

Rattus norvegicus [4] = test: Antihyperalgesic effects in Sprague-Dawley rat SNL model assessed as duration of paw withdrawal at 100 mg/kg, ip after 2.5 hrs, ip; conditions: route intraperitoneal; summary of the method: as §1
Rattus norvegicus [5] = species on record: Rattus norvegicus; test: Anti-dynamic allodynic effect in Sprague-Dawley rat CCI model assessed as latency to paw withdrawal after 1 hr
Summary of the method: (§4)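 Rats with sciatic nerve chronic constriction injury (pentobarbital 65 mg/kg i.p. anaesthesia), baseline and day 9 testing, then drug per randomization table. After 10 min acclimatization, affected plantar surface stroked mildly with a cotton-bud; paw lift recorded. n = 4; retested 0.5-2.5 h post-dose.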

Rattus norvegicus [6] = test: Anti-dynamic allodynia effect in Sprague-Dawley rat SNL model assessed as latency to paw withdrawal 100 mg/kg, ip after 0.5 hr; conditions: route intraperitoneal; summary of the method: as §3
Rattus norvegicus [7] = test: Effect on spontaneous pain in Sprague-Dawley rat CCI model assessed as duration of paw withdrawal at 100 mg/kg, ip after 2.5 hrs; conditions: route intraperitoneal; summary of the method: as §2
Rattus norvegicus [8] = test: Anti-cold allodynia effect in Sprague-Dawley rat CCI model assessed as duration of paw withdrawal 100 mg/kg, ip after 1.5 hr; conditions: route intraperitoneal
Summary of the method: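 CCI by sciatic nerve ligation under pentobarbital (65 mg/kg i.p.). Rats tested at baseline and 9 days post-surgery; those with allodynia dosed i.p. 100 mg/kg, vehicle 30% v/v PEG 400 in water. Acetone (100-200 µL) misted on midplantar affected paw; withdrawal duration recorded, three samples averaged, at least 3 min apart; n = 4.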

Rattus norvegicus [9] = test: Antihyperalgesic effects in Sprague-Dawley rat SNL model assessed as duration of paw withdrawal at 100 mg/kg, ip after 0.5 hr, ip; conditions: route intraperitoneal; summary of the method: as §1
Rattus norvegicus [10] = species on record: Rattus norvegicus; test: Anti-dynamic allodynic effect in Sprague-Dawley rat CCI model assessed as latency to paw withdrawal after 2.5 hr; summary of the method: as §4
Rattus norvegicus [11] = test: Antihyperalgesic effects in Sprague-Dawley rat CCI model assessed as duration of paw withdrawal at 100 mg/kg, ip after 0.5 hr; conditions: route intraperitoneal
Rattus norvegicus [12] = species on record: Rattus norvegicus; test: Anti-dynamic allodynic effect in Sprague-Dawley rat CCI model assessed as latency to paw withdrawal after 2 hr; summary of the method: as §4
Rattus norvegicus [13] = test: Antihyperalgesic effects in Sprague-Dawley rat SNL model assessed as duration of paw withdrawal at 100 mg/kg, ip after 1.5 hrs, ip; conditions: route intraperitoneal; summary of the method: as §1
Rattus norvegicus [14] = test: Effect on spontaneous pain in Sprague-Dawley rat CCI model assessed as duration of paw withdrawal at 100 mg/kg, ip after 2 hrs; conditions: route intraperitoneal; summary of the method: as §2
Rattus norvegicus [15] = test: Anti-dynamic allodynia effect in Sprague-Dawley rat SNL model assessed as latency to paw withdrawal 100 mg/kg, ip after 2.5 hrs; conditions: route intraperitoneal; summary of the method: as §3
Rattus norvegicus [16] = test: Effect on spontaneous pain in Sprague-Dawley rat SNL model assessed as duration of paw withdrawal at 100 mg/kg, ip after 2.5 hrs; conditions: route intraperitoneal
Summary of the method: (§5)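 Rats underwent left L5 spinal nerve ligation (Kim and Chung) under i.p. pentobarbital (65 mg/kg). Spontaneous pain is recorded for 5 min after 10 min acclimatization, as cumulative duration the ipsilateral paw is lifted, excluding locomotor lifts. Dosing is 100 mg/kg i.p. in 30% v/v PEG 400/water, with testing at 0.5–2.5 h. Four rats, mean ± SEM versus predrug, one-way ANOVA with Bonferroni.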

Rattus norvegicus [17] = test: Antihyperalgesic effects in Sprague-Dawley rat CCI model assessed as duration of paw withdrawal at 100 mg/kg, ip after 1 hr; conditions: route intraperitoneal
Rattus norvegicus [18] = test: Effect on spontaneous pain in Sprague-Dawley rat CCI model assessed as duration of paw withdrawal at 100 mg/kg, ip after 0.5 hr; conditions: route intraperitoneal
Summary of the method: (§6)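 CCI rats (n = 4) dosed 100 mg/kg i.p. (vehicle 30% v/v PEG 400 in water). After 10 min acclimatization in a cage 5 cm above ground, cumulative time the ipsilateral paw was held off the floor over 5 min recorded, excluding locomotion lifts. Mean ± SEM; ANOVA/Bonferroni versus predrug.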

Rattus norvegicus [19] = test: Effect on spontaneous pain in Sprague-Dawley rat CCI model assessed as duration of paw withdrawal at 100 mg/kg, ip after 1 hr; conditions: route intraperitoneal; summary of the method: as §6
Rattus norvegicus [20] = species on record: Rattus norvegicus; test: Anti-dynamic allodynic effect in Sprague-Dawley rat CCI model assessed as latency to paw withdrawal after 1.5 hr; summary of the method: as §4
Rattus norvegicus [21] = species on record: Rattus norvegicus; test: Anti-dynamic allodynic effect in Sprague-Dawley rat CCI model assessed as latency to paw withdrawal after 0.5 hr; summary of the method: as §4
Rattus norvegicus [22] = test: Antihyperalgesic effects in Sprague-Dawley rat CCI model assessed as duration of paw withdrawal at 100 mg/kg, ip after 2.5 hrs; conditions: route intraperitoneal
Rattus norvegicus [23] = test: Effect on spontaneous pain in Sprague-Dawley rat SNL model assessed as duration of paw withdrawal at 100 mg/kg, ip after 1 hr; conditions: route intraperitoneal; summary of the method: as §5
Rattus norvegicus [24] = test: Antihyperalgesic effects in Sprague-Dawley rat CCI model assessed as duration of paw withdrawal at 100 mg/kg, ip after 1.5 hrs; conditions: route intraperitoneal
Rattus norvegicus [25] = test: Antihyperalgesic effects in Sprague-Dawley rat CCI model assessed as duration of paw withdrawal at 100 mg/kg, ip after 2 hrs; conditions: route intraperitoneal
Mus musculus = test: Analgesic activity in Swiss Albino mouse assessed as inhibition of acetic acid-induced writhing responses at 100 mg/kg, ip; conditions: route intraperitoneal
Summary of the method: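 Mice in groups of six dosed i.p. at 100 mg/kg, controls receiving 30% v/v PEG 400 in water. Writhing induced by i.p. 0.1 mL of 3% v/v acetic acid 1 h after drug. Writhes (abdominal stretch with at least one hind limb extended) counted over 30 min; % inhibition calculated. Mean ± SEM, Student's t test.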

Structure (SMILES)	Activity (Rattus norvegicus [1])	Activity (Rattus norvegicus [2])	Activity (Rattus norvegicus [3])	Activity (Rattus norvegicus [4])	Activity (Rattus norvegicus [5])	Activity (Rattus norvegicus [7])	Activity (Rattus norvegicus [9])	Activity (Rattus norvegicus [10])	Activity (Rattus norvegicus [11])	Activity (Rattus norvegicus [12])	Activity (Rattus norvegicus [13])	Activity (Rattus norvegicus [14])	Activity (Rattus norvegicus [17])	Activity (Rattus norvegicus [18])	Activity (Rattus norvegicus [19])	Activity (Rattus norvegicus [20])	Activity (Rattus norvegicus [21])	Activity (Rattus norvegicus [22])	Activity (Rattus norvegicus [24])	Activity (Rattus norvegicus [25])	further results
NCC1(CC(=O)O)CCCCC1 [GABAPENTIN]	10.2 s	13.1 s	6 s	8.8 s	4.6 s	18.1 s	20.1 s	6.6 s	36.8 s	5.9 s	10 s	11 s	12.3 s	62.2 s	15.5 s	5.5 s	1.6 s	8.4 s	10.7 s	9.2 s	Activity (Rattus norvegicus [6]): 1.5 s; Activity (Rattus norvegicus [8]): 9.3 s; Activity (Rattus norvegicus [15]): 6.53 s; Activity (Rattus norvegicus [16]): 10.1 s; Activity (Rattus norvegicus [23]): 12.9 s
CN(C)c1ccc(/C=N/NC(=O)NCCCC(=O)O)cc1	5.8 s	38.2 s	7.3 s	5.8 s	10.9 s	5.2 s	4.7 s	8.4 s	17.4 s	8.2 s	5.5 s	11.9 s	13.1 s	47.2 s	48.8 s	10.3 s	10.9 s	4.8 s	9.7 s	5.8 s	Activity (Rattus norvegicus [6]): 10.7 s; Activity (Rattus norvegicus [8]): 14.4 s; Activity (Rattus norvegicus [15]): 1.82 s; Activity (Rattus norvegicus [16]): 43 s; inhibition in vivo at 100 mg/kg (Mus musculus): 93%; Activity (Rattus norvegicus [23]): 21.2 s
O=C(O)CCCNC(=O)N/N=C/c1ccccc1O	17.3 s	23.7 s	11.5 s	17.3 s	13.5 s	7.3 s	17.6 s	13.1 s	7.5 s	14.6 s	10.6 s	11.2 s	7.7 s	10.5 s	19.3 s	11.1 s	13.6 s	7.3 s	4.4 s	4.1 s	Activity (Rattus norvegicus [6]): 11.2 s; Activity (Rattus norvegicus [8]): 11.2 s; Activity (Rattus norvegicus [15]): 11.32 s; inhibition in vivo at 100 mg/kg (Mus musculus): 89%
NC(=O)N1c2ccccc2C=Cc2ccccc21 [CARBAMAZEPINE]	5.2 s	32.8 s	2.9 s	5.8 s	3.7 s	76.9 s	11.1 s	3.8 s	13.3 s	3.4 s	6.6 s	67.4 s	15.7 s	24.6 s	17.8 s	4.9 s	2.7 s	24 s	22.9 s	21.7 s	Activity (Rattus norvegicus [6]): 14.7 s; Activity (Rattus norvegicus [8]): 28.9 s; Activity (Rattus norvegicus [15]): 1.65 s; Activity (Rattus norvegicus [16]): 94.9 s; Activity (Rattus norvegicus [23]): 7.9 s
Nc1nnc(-c2cccc(Cl)c2Cl)c(N)n1 [LAMOTRIGINE]	8.2 s	76.9 s	1.9 s	17.3 s	1.3 s	67.8 s	22.5 s	1 s	36.2 s	0.9 s	10.1 s	71.2 s	36.7 s	69.2 s	79 s	0.9 s	5.7 s	29.8 s	35.7 s	33.7 s	Activity (Rattus norvegicus [6]): 1.9 s; Activity (Rattus norvegicus [8]): 32.4 s; Activity (Rattus norvegicus [15]): 0.64 s; Activity (Rattus norvegicus [16]): 24.4 s; Activity (Rattus norvegicus [23]): 13.3 s
O=C(O)CCCNC(=O)N/N=C1\C(=O)Nc2ccccc21	9.6 s	21.6 s	–	18.7 s	12.4 s	20.2 s	4.7 s	0.8 s	10.8 s	8.4 s	45.7 s	20.6 s	4.9 s	38.6 s	34.9 s	15.5 s	14.5 s	27.8 s	8.8 s	5 s	Activity (Rattus norvegicus [16]): 9.8 s; inhibition in vivo at 100 mg/kg (Mus musculus): 74%; Activity (Rattus norvegicus [23]): 0.9 s
